Results published in ChEMBL document CHEMBL1155568, “Biological characterization of fusapyrone and deoxyfusapyrone, two bioactive secondary metabolites of Fusarium semitectum” (J Nat Prod, 2000).
Converted amounts (≈) assume the structure as drawn.

Experiments:
[1] = Toxicity against Artemia salina larvae; format: organism-based; conditions: in vivo
Method in brief: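 Quadruplicate wells; mortality counted after 24 and 36 h at 27 °C. LC50 from probit analysis of dose-mortality data from six independent experiments.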

Solanum lycopersicum = test: Phytotoxicity in tomato leaf assessed as chlorosis in the leaf at 10^-5 M by tomato cutting assay; format: organism-based; conditions: in vivo, 10 µM
Method in brief: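 Young greenhouse tomato plants cut with razor; stems immersed in toxin solutions (10^-3 to 10^-6 M; compound in small MeOH volume diluted with water) 24 h at 22 °C, 12-h photoperiod, fluorescent light. Then moved to distilled water 48 h under same conditions; symptoms (e.g. chlorosis, wilting) scored visually.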

Rhodotorula mucilaginosa = test: Antifungal activity against Rhodotorula pilimanae at 15 ug/disk by […]; format: functional
Fusarium graminearum = test: Antifungal activity against Fusarium graminearum ITEM 2 at 15 ug/disk by paper disk method; format: functional
Method in brief: (§1)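 Agar overlay diffusion: 0.7% water-agar with 10^4 conidia/mL of test fungus poured over PDA; 6-mm cellulose disks impregnated with methanolic compound solution, air-dried. Incubated 25 °C for 24-72 h by fungus; growth-inhibition halo diameter from three replicate disks. Agar under disks then subcultured on PDA to score fungicidal/fungistatic classes. Repeated twice, averaged.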

Botrytis cinerea [2] = test: Antifungal activity against Botrytis cinerea at 15 ug/disk by paper disk method; format: functional
Method in brief: (§2)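 Agar diffusion: a 0.7% water-agar overlay carrying 10^4 conidia/mL (or yeast cells) is poured on PDA. 6-mm cellulose disks loaded with methanolic compound at 5 or 15 µg/disk are air-dried and applied, with nystatin as comparator. Plates incubated 24-72 h at 25 °C; inhibition halo diameter read from three disks. Agar under each disk is subcultured on PDA to score fungicidal/fungistatic effect. Experiment run twice and averaged.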

Alternaria citri = test: Antifungal activity against Alternaria citri ITEM 466 at 15 ug/disk by paper disk method; format: functional; method in brief: as §1
Wickerhamomyces anomalus [3] = test: Antifungal activity against Pichia anomala ITEM 1661 at 15 ug/disk by paper disk method; format: functional
Method in brief: (§3)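 Agar overlay disk diffusion on plant-derived filamentous fungi and yeasts: 0.7% water-agar seeded with 10^4 conidia/mL or a yeast cell suspension, poured over PDA. 6-mm cellulose disks were loaded from methanolic solutions and air-dried, with nystatin as comparator. Plates ran 24-72 h at 25 °C; inhibition halo was measured over three disks. Agar beneath disks was subcultured on PDA to separate fungicidal from fungistatic, scored in four classes; run twice, averaged.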

[4] = system: Fusarium oxysporum f. sp. lycopersici; test: Antifungal activity against Fusarium oxysporum f. sp. lycopersici ITEM 1462 at 15 ug/disk by paper disk method; format: functional; method in brief: as §2
Penicillium verrucosum = test: Antifungal activity against Penicillium verrucosum ITEM 439 at 15 ug/disk by paper disk method; format: functional; method in brief: as §3
Pichia kluyveri = test: Antifungal activity against Pichia kluyveri ITEM 1649 at 15 ug/disk by paper disk method; format: functional; method in brief: as §3
Fusarium oxysporum [5] = test: Antifungal activity against Fusarium oxysporum ITEM 1462 at 15 ug/disk by paper disk method; format: functional; method in brief: as §2
Alternaria alternata [6] = test: Antifungal activity against Alternaria alternata ITEM 750 at 15 ug/disk by paper disk method; format: functional; method in brief: as §2
Aspergillus flavus = test: Antifungal activity against Aspergillus flavus ITEM 9 at 15 ug/disk by paper disk method; format: functional; method in brief: as §2
Starmera dryadoides = test: Antifungal activity against Pichia dryadoides ITEM 1663 at 15 ug/disk by paper disk method; format: functional; method in brief: as §3
Fusarium incarnatum = test: Antifungal activity against Fusarium semitectum ITEM 393 at 15 ug/disk by paper disk method; format: functional; method in brief: as §2
Alternaria alternata [7] = test: Antifungal activity against Alternaria alternata ITEM 511 at 15 ug/disk by paper disk method; format: functional; method in brief: as §2
Fusarium verticillioides = test: Antifungal activity against Fusarium moniliforme ITEM 1497 at 15 ug/disk by paper disk method; format: functional; method in brief: as §2
[8] = system: Meyerozyma guilliermondii; test: Antifungal activity against Pichia guilliermondii ITEM 1644 at 15 ug/disk by paper disk method; format: functional; method in brief: as §3
Botrytis cinerea [9] = test: Antifungal activity against Botrytis cinerea ITEM 966 at 15 ug/disk by paper disk method; format: functional; method in brief: as §2
Cladosporium cucumerinum = test: Antifungal activity against Cladosporium cucumerinum ITEM 2095 at 15 ug/disk by paper disk method; format: functional; method in brief: as §2
[10] = system: Meyerozyma guilliermondii; test: Antifungal activity against Candida guilliermondii ITEM 1638 at 15 ug/disk by paper disk method; format: functional; method in brief: as §2
Wickerhamomyces anomalus [11] = test: Antifungal activity against Pichia anomala ITEM 1625 at 15 ug/disk by paper disk method; format: functional; method in brief: as §3
Plenodomus tracheiphilus = test: Antifungal activity against Phoma tracheiphilla ITEM 1605 at 15 ug/disk by paper disk method; format: functional; method in brief: as §3
Ascochyta rabiei = test: Antifungal activity against Ascochyta rabiei ITEM 1067 at 15 ug/disk by paper disk method; format: functional; method in brief: as §2
Fusarium acuminatum = test: Antifungal activity against Fusarium acuminatum ITEM 795 at 15 ug/disk by paper disk method; format: functional; method in brief: as §2
Fusarium oxysporum [12] = test: Antifungal activity against Fusarium oxysporum ITEM 149 at 15 ug/disk by paper disk method; format: functional; method in brief: as §2
Kluyveromyces lactis = test: Antifungal activity against Kluyveromyces lactis ITEM 1656 at 15 ug/disk by paper disk method; format: functional; method in brief: as §3
Kluyveromyces marxianus = test: Antifungal activity against Kluyveromyces fragilis ITEM 1657 at 15 ug/disk by paper disk method; format: functional; method in brief: as §3
Saccharomyces cerevisiae = test: Antifungal activity against Saccharomyces cerevisiae ITEM 1633 at 15 ug/disk by paper disk method; format: functional; method in brief: as §3
Alternaria alternata [13] = test: Antifungal activity against Alternaria alternata ITEM 468 at 15 ug/disk by paper disk method; format: functional; method in brief: as §2
Aspergillus parasiticus = test: Antifungal activity against Aspergillus parasiticus ITEM 11 at 15 ug/disk by paper disk method; format: functional; method in brief: as §2
[14] = system: Penicillium brevicompactum; test: Antifungal activity against Penicillium brevicompactum ITEM 449 at 15 ug/disk by paper disk method; format: functional; method in brief: as §3
[15] = system: Cladosporium cladosporioides; test: Antifungal activity against Cladosporium cladosporioides ITEM 2079 at 15 ug/disk by paper disk method; format: functional; method in brief: as §2
[16] = system: Colletotrichum gloeosporioides; test: Antifungal activity against Colletotrichum gloeosporioides ITEM 1729 at 15 ug/disk by paper disk method; format: functional; method in brief: as §2
Fusarium subglutinans = test: Antifungal activity against Fusarium subglutinans at 15 ug/disk by paper disk method; format: functional; method in brief: as §2
Candida maltosa = test: Antifungal activity against Candida maltosa ITEM 1639 at 15 ug/disk by paper disk method; format: functional; method in brief: as §2
Alternaria alternata [17] = test: Antifungal activity against Alternaria alternata ITEM 526 at 15 ug/disk by paper disk method; format: functional; method in brief: as §2

CC(=O)OC[C@@H](C)C1=C(O)C(=O)[C@@]2(C)C/C=C(\C)CC/C=C(\C)CC[C@H](O)/C(C)=C/C[C@H]12 [FUSAPROLIFERIN]
LC50 [1]: 23.7 µg/mL (≈ 53.3 µM)

CCCCc1ccc(C(=O)O)nc1 [FUSARIC ACID]
Activity (Solanum lycopersicum): Active

NYSTATIN
inhibition zone (IZ) (Rhodotorula mucilaginosa): 28.5 mm
inhibition zone (IZ) (Fusarium graminearum): 25.9 mm
inhibition zone (IZ) (Botrytis cinerea [2]): 31 mm
inhibition zone (IZ) (Alternaria citri): 30 mm
inhibition zone (IZ) (Wickerhamomyces anomalus [3]): 15 mm
inhibition zone (IZ) [4]: 21.7 mm
inhibition zone (IZ) (Penicillium verrucosum): 28.2 mm
Activity (Pichia kluyveri): 16.5 mm
inhibition zone (IZ) (Fusarium oxysporum [5]): 20 mm
inhibition zone (IZ) (Alternaria alternata [6]): 29.2 mm
inhibition zone (IZ) (Aspergillus flavus): 29 mm
inhibition zone (IZ) (Starmera dryadoides): 19 mm
inhibition zone (IZ) (Fusarium incarnatum): 27 mm
inhibition zone (IZ) (Alternaria alternata [7]): 32.2 mm
inhibition zone (IZ) (Fusarium verticillioides): 18.7 mm
inhibition zone (IZ) [8]: 18.5 mm
inhibition zone (IZ) (Botrytis cinerea [9]): 31.2 mm
inhibition zone (IZ) (Cladosporium cucumerinum): 32.7 mm
inhibition zone (IZ) [10]: 20 mm
inhibition zone (IZ) (Wickerhamomyces anomalus [11]): 18.8 mm
inhibition zone (IZ) (Plenodomus tracheiphilus): 31.8 mm
inhibition zone (IZ) (Ascochyta rabiei): 38.5 mm
inhibition zone (IZ) (Fusarium acuminatum): 20.8 mm
inhibition zone (IZ) (Fusarium oxysporum [12]): 19.5 mm
inhibition zone (IZ) (Kluyveromyces lactis): 18 mm
inhibition zone (IZ) (Kluyveromyces marxianus): 19.5 mm
inhibition zone (IZ) (Saccharomyces cerevisiae): 21 mm
inhibition zone (IZ) (Alternaria alternata [13]): 30.2 mm
inhibition zone (IZ) (Aspergillus parasiticus): 28.7 mm
inhibition zone (IZ) [14]: 18.3 mm
inhibition zone (IZ) [15]: 37.3 mm
inhibition zone (IZ) [16]: 38.2 mm
Activity (Fusarium subglutinans): 24 mm
inhibition zone (IZ) (Candida maltosa): 20 mm
inhibition zone (IZ) (Alternaria alternata [17]): 28.7 mm
